Residues, ends and D or L forms follow the SMILES beside them.
What was measured:
[1] = target: T1, Delta-type opioid receptor (Mus musculus, UniProt P32300); assay: Antagonist activity at delta opioid receptor in mouse assessed as effect on electrically evoked vas-deferens contraction by MVD test; format: functional; conditions: read-out: pA2 (converted)
Rattus norvegicus [2] = species: Rattus norvegicus; assay: Selectivity ratio of Ki for Sprague-Dawley rat mu opioid receptor to Ki for Sprague-Dawley rat delta opioid receptor
[3] = target: Delta-type opioid receptor (Rattus norvegicus, UniProt P33533); assay: Displacement of [3H]DPDPE from delta opioid receptor in Sprague-Dawley rat brain synaptosomal membranes; format: cell membranes, Membrane
Procedure, shortened: (§1)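 Radioligand competition in rat brain synaptosomal preparations. Peptides tested at five to eight graded doses, each assay in duplicate, repeated three to six times on several different synaptosomal preparations. Ki calculated by Cheng–Prusoff; mean ± SEM.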

Mu-type opioid receptor [4] = target: Mu-type opioid receptor (Rattus norvegicus, UniProt P33535); assay: Displacement of [3H]DAMGO from mu opioid receptor in Sprague-Dawley rat brain synaptosomal membranes; format: cell membranes, Membrane; procedure, shortened: as §1
Mu-type opioid receptor [5] = target: Mu-type opioid receptor (Cavia porcellus, UniProt P97266); assay: Agonist activity at mu opioid receptor in Hartley guinea pig assessed as inhibition of electrically evoked ileum contraction by GPI test; format: functional, tissue-based
Procedure, shortened: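 Isolated tissue bioassays: mouse vas deferens (delta) and guinea-pig ileum (mu). Agonism expressed as IC50 read from dose–response curves. Internal standards were deltorphin C (MVD) and dermorphin (GPI). Mean ± SEM of at least six fresh tissue samples.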

Rattus norvegicus [6] = species: Rattus norvegicus; assay: Selectivity ratio of Ki for Sprague-Dawley rat delta opioid receptor to Ki for Sprague-Dawley rat mu opioid receptor
[7] = target: T1, Delta-type opioid receptor; assay: Agonist activity at delta opioid receptor in mouse assessed as inhibition of electrically evoked vas-deferens contraction by MVD test

Mu-type opioid receptor (Rattus norvegicus, UniProt P33535), sequence (P33535 whole entry): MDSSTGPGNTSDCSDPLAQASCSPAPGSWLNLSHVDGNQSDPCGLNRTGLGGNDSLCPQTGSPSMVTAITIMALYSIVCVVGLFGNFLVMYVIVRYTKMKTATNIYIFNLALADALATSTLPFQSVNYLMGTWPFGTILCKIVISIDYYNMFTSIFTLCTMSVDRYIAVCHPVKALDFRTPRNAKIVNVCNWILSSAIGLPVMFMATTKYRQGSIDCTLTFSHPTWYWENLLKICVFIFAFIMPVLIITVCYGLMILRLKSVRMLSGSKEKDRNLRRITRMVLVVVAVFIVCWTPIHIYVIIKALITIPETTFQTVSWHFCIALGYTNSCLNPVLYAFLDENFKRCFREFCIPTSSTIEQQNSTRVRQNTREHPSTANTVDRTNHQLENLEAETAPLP
T1 sequence (P32300 whole entry): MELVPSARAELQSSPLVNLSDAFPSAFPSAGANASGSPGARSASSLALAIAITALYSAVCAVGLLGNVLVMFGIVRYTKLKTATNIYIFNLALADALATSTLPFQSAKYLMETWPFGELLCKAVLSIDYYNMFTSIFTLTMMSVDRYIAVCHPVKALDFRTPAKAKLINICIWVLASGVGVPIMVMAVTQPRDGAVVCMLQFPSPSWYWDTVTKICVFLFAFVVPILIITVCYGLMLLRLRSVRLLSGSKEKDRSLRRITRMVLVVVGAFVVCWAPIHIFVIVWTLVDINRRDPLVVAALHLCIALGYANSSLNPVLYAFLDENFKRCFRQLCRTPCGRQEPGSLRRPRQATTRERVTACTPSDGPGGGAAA
Mu-type opioid receptor (Cavia porcellus, UniProt P97266), sequence (P97266 whole entry): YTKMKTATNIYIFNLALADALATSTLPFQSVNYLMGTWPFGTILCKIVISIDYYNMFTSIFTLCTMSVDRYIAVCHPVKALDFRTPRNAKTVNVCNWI
Delta-type opioid receptor (Rattus norvegicus, UniProt P33533), sequence (P33533 whole entry): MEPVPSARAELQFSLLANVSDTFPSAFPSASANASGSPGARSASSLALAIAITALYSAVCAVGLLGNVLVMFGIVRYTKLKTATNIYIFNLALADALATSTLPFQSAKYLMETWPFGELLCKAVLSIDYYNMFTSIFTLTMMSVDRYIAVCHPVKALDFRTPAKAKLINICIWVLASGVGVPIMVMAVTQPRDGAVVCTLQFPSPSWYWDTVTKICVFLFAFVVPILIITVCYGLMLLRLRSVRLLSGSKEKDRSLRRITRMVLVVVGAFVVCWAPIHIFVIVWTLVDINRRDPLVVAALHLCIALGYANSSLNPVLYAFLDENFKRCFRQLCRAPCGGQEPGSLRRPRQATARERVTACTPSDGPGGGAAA

Structure (SMILES)	Kb [1]	Ratio Ki (Rattus norvegicus [2])	Ki [3]	Ki (Mu-type opioid receptor [4])	IC50 (Mu-type opioid receptor [5])	Ratio Ki (Rattus norvegicus [6])	IC50 [7]
Cc1cc(O)cc(C)c1C[C@H](N)C(=O)N1Cc2ccccc2C[C@H]1C(=O)NCC(=O)NCc1ccccc1 (HELM PEPTIDE1{[Cc1cc(O)cc(C)c1C[C@H](N)C(=O)[*:2]].[Tic].G.[c1ccc(CN[*:1])cc1]}$$$$V2.0)	0.501 nM	5.2					
Cc1cc(O)cc(C)c1C[C@H](N)C(=O)N[C@H]1Cc2ccccc2CN([C@@H](CCCCN)C(=O)NCc2ccccc2)C1=O			290 nM	10.1 nM	3270 nM	29	
Cc1cc(O)cc(C)c1C[C@@H](C(=O)N[C@@H]1Cc2c([nH]c3ccccc23)CN(CC(=O)O)C1=O)N(C)C		8.8	1150 nM	10100 nM			
Cc1cc(O)cc(C)c1C[C@@H](C(=O)N[C@@H]1Cc2c([nH]c3ccccc23)CN(CC(=O)NCc2ccccc2)C1=O)N(C)C			681 nM	133 nM		5	
Cc1cc(O)cc(C)c1C[C@@H](C(=O)N[C@H]1Cc2c([nH]c3ccccc23)CN(CC(=O)O)C1=O)N(C)C	5.01 nM	132	6.64 nM	875 nM	> 20000 nM		> 20000 nM
Cc1cc(O)cc(C)c1C[C@H](N)C(=O)N[C@@H]1Cc2c([nH]c3ccccc23)CN(CC(=O)O)C1=O		4	720 nM	2900 nM			
Cc1cc(O)cc(C)c1C[C@H](N)C(=O)N[C@H]1Cc2c([nH]c3ccccc23)CN(CC(=O)NCc2ccccc2)C1=O			358 nM	50 nM	1800 nM	7.2	
Cc1cc(O)cc(C)c1C[C@H](N)C(=O)N[C@H]1Cc2ccccc2CN([C@@H](CC(=O)O)C(=O)NCc2ccccc2)C1=O			1480 nM	630 nM		2.3	
Cc1cc(O)cc(C)c1C[C@H](N)C(=O)N[C@H]1Cc2ccccc2CN(CC(=O)NCc2ccccc2)C1=O			11 nM	0.46 nM		24	
Cc1cc(O)cc(C)c1C[C@H](N)C(=O)N[C@H]1Cc2ccccc2CNC1=O			368 nM	12.4 nM	631 nM	30	
Cc1cc(O)cc(C)c1C[C@H](N)C(=O)N[C@H]1Cc2c([nH]c3ccccc23)CN(CC(=O)O)C1=O		1.8	806 nM	1450 nM	> 20000 nM		
Cc1cc(O)cc(C)c1C[C@@H](C(=O)N[C@H]1Cc2ccccc2CNC1=O)N(C)C	63.1 nM	3.2	20.5 nM	64.9 nM	> 20000 nM		> 20000 nM
Cc1cc(O)cc(C)c1C[C@H](N)C(=O)N[C@H]1Cc2c([nH]c3ccccc23)CN(CC(=O)OCc2ccccc2)C1=O			4060 nM	244 nM		17	
Cc1cc(O)cc(C)c1C[C@H](N)C(=O)N[C@@H]1Cc2c([nH]c3ccccc23)CN(CC(=O)NCc2ccccc2)C1=O			161 nM	3.35 nM	14.9 nM	48	1500 nM

From ChEMBL document CHEMBL1154529, “Conformationally constrained opioid ligands: the Dmt-Aba and Dmt-Aia versus Dmt-Tic scaffold” (Bioorg Med Chem Lett, 2009)
